According to ChEMBL document CHEMBL4229372, “Synthesis and anti-mitotic activity of 2,4- or 2,6-disubstituted- and 2,4,6-trisubstituted-2H-pyrazolo[4,3-c]pyridines” (2018):
Activity calls are given as the source filed them. The rule behind the calls is not given here.

Experiments:
K562 [1] = test: Growth inhibition of human K562 cells after 72 hrs by Calcein AM dye based fluorescence assay; type: functional; settings: K562, 72 h
In short: (§1)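 Cells in DMEM with 10% FBS at 37 °C, 5% CO2, treated in triplicate with six doses for 72 h. Calcein AM was added for 1 h and live-cell fluorescence read at 485/538 nm. GI50 was taken from dose-response curves.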

MCF7 [2] = test: Growth inhibition of human MCF7 cells after 72 hrs by Calcein AM dye based fluorescence assay; type: functional; settings: MCF7, 72 h; in short: as §1
[3] = molecular target: Cyclin-dependent kinase 1 (Homo sapiens) (UniProt P06493); test: Inhibition of CDK1 (unknown origin)
K562 [4] = test: Cell cycle arrest in human K562 cells assessed as accumulation at sub G1 phase at 10 uM after 24 hrs by propidium iodide staining-based flow cytometric analysis (reference value: 15%); type: functional
K562 [5] = test: Cell cycle arrest in human K562 cells assessed as accumulation at G1 phase at 10 uM after 24 hrs by propidium iodide staining-based flow cytometric analysis (reference value: 34.6%); type: functional
K562 [6] = test: Cell cycle arrest in human K562 cells assessed as accumulation at S phase at 10 uM after 24 hrs by propidium iodide staining-based flow cytometric analysis (reference value: 50.3%); type: functional
K562 [7] = test: Cell cycle arrest in human K562 cells assessed as accumulation at G2/M phase at 10 uM after 24 hrs by propidium iodide staining-based flow cytometric analysis (reference value: 15%); type: functional
MCF7 [8] = test: Cell cycle arrest in human MCF7 cells assessed as accumulation at sub G1 phase at 10 uM after 24 hrs by propidium iodide staining-based flow cytometric analysis (reference value: 7.1%); type: functional
In short: (§2)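 MCF-7 cells in DMEM with 10% FBS and penicillin/streptomycin at 37 °C, 5% CO2. Asynchronous cells were treated 24 h, PBS-washed, trypsinized and quenched with 0.1% trypsin inhibitor. Staining used 5× citrate/IGEPAL/spermine/Tris buffer (pH 7.6) with 50 μg/mL propidium iodide. DNA content was read by 488 nm flow cytometry and cell-cycle phases modelled.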

MCF7 [9] = test: Cell cycle arrest in human MCF7 cells assessed as accumulation at G1 phase at 10 uM after 24 hrs by propidium iodide staining-based flow cytometric analysis (reference value: 60.7%); type: functional; in short: as §2
MCF7 [10] = test: Cell cycle arrest in human MCF7 cells assessed as accumulation at S phase at 10 uM after 24 hrs by propidium iodide staining-based flow cytometric analysis (reference value: 34.1%); type: functional; in short: as §2
MCF7 [11] = test: Cell cycle arrest in human MCF7 cells assessed as accumulation at G2/M phase at 10 uM after 24 hrs by propidium iodide staining-based flow cytometric analysis (reference value: 5.3%); type: functional; in short: as §2
K562 [12] = test: Cell cycle arrest in human K562 cells assessed as accumulation at sub G1 phase at 0.25 uM after 24 hrs by propidium iodide staining-based flow cytometric analysis (reference value: 15%); type: functional
K562 [13] = test: Cell cycle arrest in human K562 cells assessed as accumulation at G1 phase at 0.25 uM after 24 hrs by propidium iodide staining-based flow cytometric analysis (reference value: 34.6%); type: functional
K562 [14] = test: Cell cycle arrest in human K562 cells assessed as accumulation at S phase at 0.25 uM after 24 hrs by propidium iodide staining-based flow cytometric analysis (reference value: 50.3%); type: functional
K562 [15] = test: Cell cycle arrest in human K562 cells assessed as accumulation at G2/M phase at 0.25 uM after 24 hrs by propidium iodide staining-based flow cytometric analysis (reference value: 15%); type: functional
MCF7 [16] = test: Cell cycle arrest in human MCF7 cells assessed as accumulation at sub G1 phase at 0.25 uM after 24 hrs by propidium iodide staining-based flow cytometric analysis (reference value: 7.1%); type: functional; in short: as §2
MCF7 [17] = test: Cell cycle arrest in human MCF7 cells assessed as accumulation at G1 phase at 0.25 uM after 24 hrs by propidium iodide staining-based flow cytometric analysis (reference value: 60.7%); type: functional; in short: as §2
MCF7 [18] = test: Cell cycle arrest in human MCF7 cells assessed as accumulation at S phase at 0.25 uM after 24 hrs by propidium iodide staining-based flow cytometric analysis (reference value: 34.1%); type: functional; in short: as §2
MCF7 [19] = test: Cell cycle arrest in human MCF7 cells assessed as accumulation at G2/M phase at 0.25 uM after 24 hrs by propidium iodide staining-based flow cytometric analysis (reference value: 5.3%); type: functional; in short: as §2
K562 [20] = test: Cell cycle arrest in human K562 cells assessed as accumulation at G2/M phase assessed as accumulation of histone H3 phosphorylation at serine 10 residues at 40 ng/ml uM after 24 hrs by propidium iodide staining-based flow cytometric analysis (reference value: 2.2%); type: functional
K562 [21] = test: Cell cycle arrest in human K562 cells assessed as accumulation at sub G1 phase at 83 nM after 24 hrs by propidium iodide staining-based flow cytometric analysis (reference value: 15%); type: functional
K562 [22] = test: Cell cycle arrest in human K562 cells assessed as accumulation at G1 phase at 83 nM after 24 hrs by propidium iodide staining-based flow cytometric analysis (reference value: 34.6%); type: functional
K562 [23] = test: Cell cycle arrest in human K562 cells assessed as accumulation at S phase at 83 nM after 24 hrs by propidium iodide staining-based flow cytometric analysis (reference value: 50.3%); type: functional
K562 [24] = test: Cell cycle arrest in human K562 cells assessed as accumulation at G2/M phase at 83 nM after 24 hrs by propidium iodide staining-based flow cytometric analysis (reference value: 15%); type: functional
MCF7 [25] = test: Cell cycle arrest in human MCF7 cells assessed as accumulation at sub G1 phase at 83 nM after 24 hrs by propidium iodide staining-based flow cytometric analysis (reference value: 7.1%); type: functional; in short: as §2
MCF7 [26] = test: Cell cycle arrest in human MCF7 cells assessed as accumulation at G1 phase at 83 nM after 24 hrs by propidium iodide staining-based flow cytometric analysis (reference value: 60.7%); type: functional; in short: as §2
MCF7 [27] = test: Cell cycle arrest in human MCF7 cells assessed as accumulation at S phase at 83 nM after 24 hrs by propidium iodide staining-based flow cytometric analysis (reference value: 34.1%); type: functional; in short: as §2
MCF7 [28] = test: Cell cycle arrest in human MCF7 cells assessed as accumulation at G2/M phase at 83 nM after 24 hrs by propidium iodide staining-based flow cytometric analysis (reference value: 5.3%); type: functional; in short: as §2

Cyclin-dependent kinase 1 (Homo sapiens), sequence (P06493 whole entry, looked up): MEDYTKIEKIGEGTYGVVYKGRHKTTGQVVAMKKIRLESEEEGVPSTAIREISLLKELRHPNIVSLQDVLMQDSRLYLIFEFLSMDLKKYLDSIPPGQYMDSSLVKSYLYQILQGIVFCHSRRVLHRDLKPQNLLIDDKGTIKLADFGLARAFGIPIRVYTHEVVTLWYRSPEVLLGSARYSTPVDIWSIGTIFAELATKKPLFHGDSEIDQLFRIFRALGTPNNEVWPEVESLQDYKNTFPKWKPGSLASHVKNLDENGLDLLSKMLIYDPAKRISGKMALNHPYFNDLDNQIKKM

| SMILES | GI50 (K562 [1]) [µM] | GI50 (MCF7 [2]) [µM] | inhibition [3] | Activity (K562 [4]) [%] | Activity (K562 [5]) [%] | Activity (K562 [6]) [%] | Activity (K562 [7]) [%] | Activity (MCF7 [8]) [%] | Activity (MCF7 [9]) [%] | Activity (MCF7 [10]) [%] | Activity (MCF7 [11]) [%] | also measured |
| --- | --- | --- | --- | --- | --- | --- | --- | --- | --- | --- | --- | --- |
| CC(C)c1nccc2nn(-c3ccccc3)cc12 | > 100 | 98.8 | inactive | – | – | – | – | – | – | – | – | – |
| CCCCc1cc2nn(-c3ccccc3)cc2cn1 | 6.7 | 13.3 | inactive | 37.7 | 24.8 | 12.8 | 62.3 | 31.1 | 36 | 30.3 | 33.7 | – |
| c1ccc(-n2cc3cnccc3n2)cc1 | > 100 | > 100 | inactive | – | – | – | – | – | – | – | – | – |
| CCCCc1cc2nn(-c3ccccc3)cc2c(C)n1 | 8.5 | 11.1 | inactive | 40.8 | 28.2 | 30.5 | 41.4 | 19.3 | 48.5 | 24 | 27.5 | – |
| Cc1nc(-c2ccsc2)cc2nn(-c3ccccc3)cc12 | 10 | 22.2 | inactive | 45.7 | 26.2 | 29.2 | 44.6 | 22.7 | 37.2 | 31.2 | 31.6 | – |
| Cc1nc(C2CC2)cc2nn(-c3ccccc3)cc12 | 25.9 | 63.5 | inactive | 15.3 | 34.7 | 45.8 | 19.6 | 9 | 63.6 | 30.2 | 6.3 | – |
| Cc1nc(CCO)cc2nn(-c3ccccc3)cc12 | > 100 | > 100 | inactive | – | – | – | – | – | – | – | – | – |
| c1ccc(-n2cc3cnc(C4CC4)cc3n2)cc1 | 60.5 | 69.3 | inactive | 19.6 | 32.3 | 52.2 | 15.5 | 7.5 | 64.7 | 29.4 | 5.9 | – |
| Cc1nccc2nn(-c3ccccc3)cc12 | > 100 | > 100 | inactive | – | – | – | – | – | – | – | – | – |
| CC(C)c1nc(-c2ccccc2)cc2nn(-c3ccccc3)cc12 | 36.8 | 91 | inactive | 21.3 | 35.1 | 46.6 | 18.3 | 6.7 | 62.6 | 30.6 | 6.9 | – |
| Cc1nc(-c2ccccc2)cc2nn(-c3ccccc3)cc12 | 6.3 | 11 | inactive | 46.2 | 13.7 | 36.1 | 50.2 | 11.9 | 65.5 | 20.5 | 14.1 | – |
| CC(=O)c1c(C)c2cnc(Nc3ccc(N4CCNCC4)cn3)nc2n(C2CCCC2)c1=O [PALBOCICLIB] | – | – | – | – | – | – | – | – | – | – | – | Activity (K562 [12]): 35%; Activity (K562 [13]): 54%; Activity (K562 [14]): 30.1%; Activity (K562 [15]): 15.9%; Activity (MCF7 [16]): 7.5%; Activity (MCF7 [17]): 90%; Activity (MCF7 [18]): 5.5%; Activity (MCF7 [19]): 4.6% |
| Cn1cc2cnc(-c3ccccc3)cc2n1 | > 100 | > 100 | inactive | – | – | – | – | – | – | – | – | – |
| c1ccc(-c2cc3nn(-c4ccccc4)cc3cn2)cc1 | 3.4 | 4.8 | inactive | 43 | 19.8 | 5.5 | 74.7 | 14.3 | 56.8 | 26.2 | 17 | – |
| CCCCCc1cc2nn(-c3ccccc3)cc2c(C)n1 | 6.9 | 17 | inactive | 28.3 | 21.8 | 28.3 | 49.9 | 31.1 | 50.2 | 18.1 | 31.7 | – |
| COC(=O)Nc1nc2cc(C(=O)c3cccs3)ccc2[nH]1 [NOCODAZOLE] | – | – | – | – | – | – | – | – | – | – | – | Activity (K562 [20]): 33.2%; Activity (K562 [21]): 49.4%; Activity (K562 [22]): 3.6%; Activity (K562 [23]): 26.8%; Activity (K562 [24]): 69.7%; Activity (MCF7 [25]): 32.1%; Activity (MCF7 [26]): 14.4%; Activity (MCF7 [27]): 49.9%; Activity (MCF7 [28]): 35.7% |
| OCCc1cc2nn(-c3ccccc3)cc2cn1 | > 100 | > 100 | inactive | – | – | – | – | – | – | – | – | – |
| c1ccc(-n2cc3cnc(-c4ccsc4)cc3n2)cc1 | 8.3 | 9.8 | inactive | 34.2 | 21.7 | 37.3 | 41.1 | 24.2 | 39.5 | 29.1 | 31.4 | – |
| CCCCc1cc2nn(-c3ccccc3)cc2c(C(C)C)n1 | 12.9 | 33.3 | inactive | 47.1 | 26.7 | 44.2 | 29 | 7.8 | 66.1 | 24.5 | 9.4 | – |
